Test results published in ChEMBL document CHEMBL4425163, “Structure elucidation of anti-methicillin resistant Staphylococcus aureus (MRSA) flavonoids from balsam poplar buds” (Bioorg Med Chem, 2016).
Values after ≈ are worked out from the molar mass of the structure shown.

Legend:
Staphylococcus aureus [1] = assay: Antibacterial activity against methicillin resistant Staphylococcus aureus clinical isolate 1 incubated […] by microdilution resazurin assay; type: functional
Staphylococcus aureus [2] = assay: Antibacterial activity against methicillin resistant Staphylococcus aureus clinical isolate 2 incubated […] by microdilution resazurin assay; type: functional
Staphylococcus aureus [3] = assay: Antibacterial activity against methicillin resistant Staphylococcus aureus clinical isolate 3 incubated for 7 to 14 days by microdilution resazurin assay
Staphylococcus aureus [4] = assay: Antibacterial activity against methicillin resistant Staphylococcus aureus clinical isolate 4 incubated for 7 to 14 days by microdilution resazurin assay
Staphylococcus aureus [5] = assay: Antibacterial activity against methicillin resistant Staphylococcus aureus clinical isolate 5 incubated […] by microdilution resazurin assay; type: functional; settings: Staphylococcus aureus, isolate 5; read-out: MIC
Staphylococcus aureus [6] = assay: Antibacterial activity against methicillin resistant Staphylococcus aureus clinical isolate 6 incubated […] by microdilution resazurin assay; type: functional
Staphylococcus aureus [7] = assay: Antibacterial activity against methicillin resistant Staphylococcus aureus clinical isolate 7 incubated […] by microdilution resazurin assay; type: functional; settings: Staphylococcus aureus, isolate 7; read-out: MIC
Staphylococcus aureus [8] = assay: Antibacterial activity against methicillin resistant Staphylococcus aureus clinical isolate 8 incubated […] by microdilution resazurin assay; type: functional
Staphylococcus aureus [9] = assay: Antibacterial activity against methicillin resistant Staphylococcus aureus clinical isolate 9 incubated […] by microdilution resazurin assay; type: functional
Staphylococcus aureus [10] = assay: Antibacterial activity against methicillin resistant Staphylococcus aureus clinical isolate 10 incubated […] by microdilution resazurin assay; type: functional; settings: Staphylococcus aureus, isolate 10; read-out: MIC
[11] = Cytotoxicity against human WS1 cells by resazurin reduction assay; type: cell-based
Summary of the method: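 WS1 human fibroblast line; resazurin reduction test, slightly modified from an earlier method. Etoposide served as positive control.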

Staphylococcus aureus [12] = assay: Antibacterial activity against Staphylococcus aureus ATCC 25923 incubated […] by microdilution resazurin assay; type: functional
[13] = Staphylococcus aureus, isolate 1, read-out: MIC
[14] = Staphylococcus aureus, isolate 2, read-out: MIC
[15] = Staphylococcus aureus, isolate 6, read-out: MIC
[16] = Staphylococcus aureus, isolate 8, read-out: MIC
[17] = Staphylococcus aureus, isolate 9, read-out: MIC
[18] = Staphylococcus aureus, ATCC 25923, read-out: MIC

Compound	MIC (Staphylococcus aureus [1]; [13]) [µM]	MIC (Staphylococcus aureus [2]; [14]) [µM]	MIC (Staphylococcus aureus [3]) [µM]	MIC (Staphylococcus aureus [4]) [µM]	MIC (Staphylococcus aureus [5]) [µM]	MIC (Staphylococcus aureus [6]; [15]) [µM]	MIC (Staphylococcus aureus [7]) [µM]	MIC (Staphylococcus aureus [8]; [16]) [µM]	MIC (Staphylococcus aureus [9]; [17]) [µM]	MIC (Staphylococcus aureus [10]) [µM]	IC50 ([11]; Homo sapiens, WS1) [µM]	MIC (Staphylococcus aureus [12]; [18]) [µM]	MIC (Staphylococcus aureus [1]) [µM]	MIC (Staphylococcus aureus [2]) [µM]	MIC (Staphylococcus aureus [8]) [µM]	IC50 [11] [µM]	MIC (Staphylococcus aureus [12]) [µM]	MIC (Staphylococcus aureus [6]) [µM]	MIC (Staphylococcus aureus [9]) [µM]
O=C(CCc1ccccc1)c1c(O)cc(O)c2c1OC(c1ccc(O)cc1)C(O)C2 (stereo in doubt; (-)-15)	50 (≈ 20.3 µg/mL)	25 (≈ 10.2 µg/mL)	50 (≈ 20.3 µg/mL)	50 (≈ 20.3 µg/mL)	25 (≈ 10.2 µg/mL)	50 (≈ 20.3 µg/mL)	25 (≈ 10.2 µg/mL)	50 (≈ 20.3 µg/mL)	50 (≈ 20.3 µg/mL)	25 (≈ 10.2 µg/mL)	> 10	–	–	–	–	–	–	–	–
COc1ccc(CCC(=O)c2c(O)cc(O)c3c2O[C@H](c2ccc(O)cc2)CC3)cc1	> 50	> 50	> 50	> 50	> 50	> 50	> 50	> 50	> 50	> 50	> 10	> 50	–	–	–	–	–	–	–
O=C(CCc1ccc(O)cc1)c1c(O)cc(O)c2c1O[C@H](c1ccc(O)cc1)[C@@H](C/C=C/c1ccc(O)cc1)C2	3 (≈ 1.62 µg/mL)	3 (≈ 1.62 µg/mL)	3 (≈ 1.62 µg/mL)	3 (≈ 1.62 µg/mL)	3 (≈ 1.62 µg/mL)	3 (≈ 1.62 µg/mL)	3 (≈ 1.62 µg/mL)	3 (≈ 1.62 µg/mL)	3 (≈ 1.62 µg/mL)	3 (≈ 1.62 µg/mL)	> 10	6 (≈ 3.23 µg/mL)	–	–	–	–	–	–	–
O=C(CCc1ccccc1)c1c(O)cc(O)c2c1OC(c1ccc(O)cc1)CC2 (stereo in doubt; (-)-12)	–	–	6 (≈ 2.34 µg/mL)	–	6 (≈ 2.34 µg/mL)	13 (≈ 5.08 µg/mL)	6 (≈ 2.34 µg/mL)	–	13 (≈ 5.08 µg/mL)	13 (≈ 5.08 µg/mL)	> 10	–	6 (≈ 2.34 µg/mL)	6 (≈ 2.34 µg/mL)	6 (≈ 2.34 µg/mL)	–	–	–	–
O=C(CCc1ccccc1)c1c(O)c2c(c3c1OC(c1ccc(O)cc1)C(C/C=C/c1ccc(O)cc1)C3)OC(c1ccc(O)cc1)C(C/C=C/c1ccc(O)cc1)C2 (racemic; form 2)	–	–	–	–	–	–	–	–	–	–	–	> 50	–	–	–	> 10	–	–	–
O=C(CCc1ccc(O)cc1)c1c(O)cc(O)c2c1O[C@@H](c1ccc(O)cc1)[C@H](C/C=C/c1ccc(O)cc1)C2	25 (≈ 13.5 µg/mL)	13 (≈ 7 µg/mL)	13 (≈ 7 µg/mL)	25 (≈ 13.5 µg/mL)	13 (≈ 7 µg/mL)	13 (≈ 7 µg/mL)	6 (≈ 3.23 µg/mL)	13 (≈ 7 µg/mL)	13 (≈ 7 µg/mL)	13 (≈ 7 µg/mL)	> 10	13 (≈ 7 µg/mL)	–	–	–	–	–	–	–
O=C(CCc1ccccc1)c1c(O)cc2c(c1O)CC(O)C(c1ccc(O)cc1)O2 (stereo in doubt; (-)-17)	50 (≈ 20.3 µg/mL)	50 (≈ 20.3 µg/mL)	50 (≈ 20.3 µg/mL)	50 (≈ 20.3 µg/mL)	50 (≈ 20.3 µg/mL)	50 (≈ 20.3 µg/mL)	25 (≈ 10.2 µg/mL)	> 50	> 50	50 (≈ 20.3 µg/mL)	> 10	–	–	–	–	–	25 (≈ 10.2 µg/mL)	–	–
O=C(CCc1ccccc1)c1c(O)cc(O)c2c1OC(c1ccc(O)cc1)CC2 (single isomer, unassigned; (+))	–	–	–	–	–	–	–	–	–	–	–	6 (≈ 2.34 µg/mL)	13 (≈ 5.08 µg/mL)	13 (≈ 5.08 µg/mL)	13 (≈ 5.08 µg/mL)	–	–	25 (≈ 9.76 µg/mL)	–
COc1ccc(CCC(=O)c2c(O)c3c(c4c2O[C@@H](c2ccc(O)cc2)[C@H](C/C=C/c2ccc(O)cc2)C4)O[C@@H](c2ccc(O)cc2)[C@H](O)C3)cc1 (racemic)	25 (≈ 17.5 µg/mL)	25 (≈ 17.5 µg/mL)	25 (≈ 17.5 µg/mL)	50 (≈ 35 µg/mL)	13 (≈ 9.11 µg/mL)	50 (≈ 35 µg/mL)	25 (≈ 17.5 µg/mL)	25 (≈ 17.5 µg/mL)	25 (≈ 17.5 µg/mL)	25 (≈ 17.5 µg/mL)	> 10	50 (≈ 35 µg/mL)	–	–	–	–	–	–	–
COc1ccc(CCC(=O)c2c(O)c3c(c4c2OC(c2ccc(O)cc2)C(C/C=C/c2ccc(O)cc2)C4)OC(c2ccc(O)cc2)C(C/C=C/c2ccc(O)cc2)C3)cc1 (racemic)	> 50	> 50	> 50	> 50	> 50	> 50	> 50	> 50	> 50	> 50	> 10	> 50	–	–	–	–	–	–	–
O=C(/C=C/c1ccccc1)OCC(C/C=C/c1ccc(O)cc1)C(c1ccc(O)cc1)c1c(O)cc(O)c(C(=O)CCc2ccccc2)c1O (racemic)	25 (≈ 16.8 µg/mL)	25 (≈ 16.8 µg/mL)	13 (≈ 8.72 µg/mL)	25 (≈ 16.8 µg/mL)	3 (≈ 2.01 µg/mL)	25 (≈ 16.8 µg/mL)	25 (≈ 16.8 µg/mL)	25 (≈ 16.8 µg/mL)	25 (≈ 16.8 µg/mL)	25 (≈ 16.8 µg/mL)	> 10	50 (≈ 33.5 µg/mL)	–	–	–	–	–	–	–
O=C(CCc1ccccc1)c1c(O)cc(O)c2c1OC(c1ccc(O)cc1)C(O)C2 (stereo in doubt; (+)-15)	–	–	–	–	–	–	–	–	–	–	–	25 (≈ 10.2 µg/mL)	25 (≈ 10.2 µg/mL)	–	25 (≈ 10.2 µg/mL)	–	–	25 (≈ 10.2 µg/mL)	25 (≈ 10.2 µg/mL)
